# Measured values taken from ChEMBL document CHEMBL4715736, “Identification of anticancer agents based on the thieno[2,3-b]pyridine and 1H-pyrazole molecular scaffolds” (2016).
# Test system: OVCAR-3
# Assay: Growth inhibition of human OVCAR-3 cells assessed as cell growth at 0.01 uM incubated for 48 hrs by sulforhodamine B assay relative to control
# Type: functional
# Settings: read-out: Activity
row,Compound,growth at 0.01 µM [%]
1,CN1CCc2nc3sc(C(N)=O)c(N)c3c(-c3cccs3)c2C1,110

# Test system: SR
# Assay: Growth inhibition of human SR cells assessed as cell growth at 1 uM incubated for 48 hrs by sulforhodamine B assay relative to control
# Type: functional
# Settings: read-out: Activity
row,Compound,growth at 1 µM [%]
1,CN1CCc2nc3sc(C(N)=O)c(N)c3c(-c3cccs3)c2C1,71

# Test system: HOP-62
# Assay: Growth inhibition of human HOP-62 cells assessed as cell growth at 0.01 uM incubated for 48 hrs by sulforhodamine B assay relative to control
# Type: functional
# Settings: read-out: Activity
row,Compound,growth at 0.01 µM [%]
1,CN1CCc2nc3sc(C(N)=O)c(N)c3c(-c3cccs3)c2C1,101

# Test system: SF-539
# Assay: Growth inhibition of human SF-539 cells assessed as cell growth at 1 uM incubated for 48 hrs by sulforhodamine B assay relative to control
# Type: functional
# Settings: read-out: Activity
row,Compound,growth at 1 µM [%]
1,CN1CCc2nc3sc(C(N)=O)c(N)c3c(-c3cccs3)c2C1,90

# Test system: MOLT-4
# Assay: Growth inhibition of human MOLT-4 cells assessed as cell growth at 100 uM incubated for 48 hrs by sulforhodamine B assay relative to control
# Type: functional
# Settings: read-out: Activity
row,Compound,growth at 100 µM [%]
1,CN1CCc2nc3sc(C(N)=O)c(N)c3c(-c3cccs3)c2C1,-4

# Test system: Hs-578T
# Assay: Growth inhibition of human Hs-578T cells assessed as cell growth at 100 uM incubated for 48 hrs by sulforhodamine B assay relative to control
# Type: functional
# Settings: read-out: Activity
row,Compound,growth at 100 µM [%]
1,CN1CCc2nc3sc(C(N)=O)c(N)c3c(-c3cccs3)c2C1,-13

# Test system: HT-29
# Assay: Growth inhibition of human HT-29 cells assessed as cell growth at 0.01 uM incubated for 48 hrs by sulforhodamine B assay relative to control
# Type: functional
# Settings: read-out: Activity
row,Compound,growth at 0.01 µM [%]
1,CN1CCc2nc3sc(C(N)=O)c(N)c3c(-c3cccs3)c2C1,106

# Test system: SF-268
# Assay: Growth inhibition of human SF-268 cells assessed as cell growth at 0.01 uM incubated for 48 hrs by sulforhodamine B assay relative to control
# Type: functional
# Settings: read-out: Activity
row,Compound,growth at 0.01 µM [%]
1,CN1CCc2nc3sc(C(N)=O)c(N)c3c(-c3cccs3)c2C1,106

# Test system: U-251
# Assay: Growth inhibition of human U-251 cells assessed as cell growth at 100 uM incubated for 48 hrs by sulforhodamine B assay relative to control
# Type: functional
# Settings: read-out: Activity
row,Compound,growth at 100 µM [%]
1,CN1CCc2nc3sc(C(N)=O)c(N)c3c(-c3cccs3)c2C1,7

# Test system: SF-295
# Assay: Growth inhibition of human SF-295 cells assessed as cell growth at 1 uM incubated for 48 hrs by sulforhodamine B assay relative to control
# Type: functional
# Settings: read-out: Activity
row,Compound,growth at 1 µM [%]
1,CN1CCc2nc3sc(C(N)=O)c(N)c3c(-c3cccs3)c2C1,100

# Test system: MOLT-4
# Assay: Growth inhibition of human MOLT-4 cells assessed as cell growth at 1 uM incubated for 48 hrs by sulforhodamine B assay relative to control
# Type: functional
# Settings: read-out: Activity
row,Compound,growth at 1 µM [%]
1,CN1CCc2nc3sc(C(N)=O)c(N)c3c(-c3cccs3)c2C1,85

# Test system: PC-3
# Assay: Growth inhibition of human PC-3 cells incubated for 48 hrs by sulforhodamine B assay
# Type: functional
# Settings: not given
# Outline: (§1)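 NCI DTP 60-line human tumour panel. Dose-response curves were run only for ligands active in the initial 10 µM screen. GI50 (concentration giving 50% of maximal inhibition of proliferation) and TGI (concentration giving total growth inhibition) were derived from these curves.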
Compound,GI50 [µM],TGI [µM]
CN1CCc2nc3sc(C(N)=O)c(N)c3c(-c3cccs3)c2C1,4.58,> 100

# Same assay, conditions: read-out: LC50 (the source's name)
row,Compound,CC50 [µM]
1,CN1CCc2nc3sc(C(N)=O)c(N)c3c(-c3cccs3)c2C1,> 100

# Test system: MDA-MB-231
# Assay: Growth inhibition of human MDA-MB-231 cells assessed as cell growth at 1 uM incubated for 48 hrs by sulforhodamine B assay relative to control
# Type: functional
# Settings: read-out: Activity
row,Compound,growth at 1 µM [%]
1,CN1CCc2nc3sc(C(N)=O)c(N)c3c(-c3cccs3)c2C1,97

# Test system: Hs-578T
# Assay: Growth inhibition of human Hs-578T cells assessed as cell growth at 0.1 uM incubated for 48 hrs by sulforhodamine B assay relative to control
# Type: functional
# Settings: read-out: Activity
row,Compound,growth at 0.1 µM [%]
1,CN1CCc2nc3sc(C(N)=O)c(N)c3c(-c3cccs3)c2C1,92

# Test system: OVCAR-4
# Assay: Growth inhibition of human OVCAR-4 cells assessed as cell growth at 0.01 uM incubated for 48 hrs by sulforhodamine B assay relative to control
# Type: functional
# Settings: read-out: Activity
row,Compound,growth at 0.01 µM [%]
1,CN1CCc2nc3sc(C(N)=O)c(N)c3c(-c3cccs3)c2C1,110

# Test system: TK-10
# Assay: Growth inhibition of human TK-10 cells assessed as cell growth at 0.01 uM incubated for 48 hrs by sulforhodamine B assay relative to control
# Type: functional
# Settings: read-out: Activity
row,Compound,growth at 0.01 µM [%]
1,CN1CCc2nc3sc(C(N)=O)c(N)c3c(-c3cccs3)c2C1,101

# Test system: NCI-H23
# Assay: Growth inhibition of human NCI-H23 cells incubated for 48 hrs by sulforhodamine B assay
# Type: functional
# Settings: not given
# Outline: (§2)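 NCI60 panel at the NCI Developmental Therapeutics Program. Only compounds active in the 10 µM screen went to dose-response testing. GI50, the concentration giving 50% of maximal inhibition of proliferation, and TGI, the concentration giving total growth inhibition, were derived from the dose-response curves.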
Compound,GI50 [nM],LC50 (50% lethal concentration) [µM],TGI [µM]
CN1CCc2nc3sc(C(N)=O)c(N)c3c(-c3cccs3)c2C1,2870,> 100,12.6

# Test system: NCI-H460
# Assay: Growth inhibition of human NCI-H460 cells assessed as cell growth at 0.1 uM incubated for 48 hrs by sulforhodamine B assay relative to control
# Type: functional
# Settings: read-out: Activity
row,Compound,growth at 0.1 µM [%]
1,CN1CCc2nc3sc(C(N)=O)c(N)c3c(-c3cccs3)c2C1,114

# Test system: CCRF-CEM
# Assay: Growth inhibition of human CCRF-CEM cells assessed as cell growth at 0.1 uM incubated for 48 hrs by sulforhodamine B assay relative to control
# Type: functional
# Settings: read-out: Activity
# Outline: (§3)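 NCI Developmental Therapeutics Program NCI60 panel. Compounds that were active in the 10 µM one-dose screen went on to dose–response testing. Growth at each concentration is expressed relative to untreated control (100%). GI50 (concentration giving 50% of maximal inhibition of proliferation) and TGI (concentration giving total growth inhibition) were derived from the curves.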
row,Compound,growth at 0.1 µM [%]
1,CN1CCc2nc3sc(C(N)=O)c(N)c3c(-c3cccs3)c2C1,107

# Test system: MDA-MB-468
# Assay: Growth inhibition of human MDA-MB-468 cells assessed as cell growth at 0.01 uM incubated for 48 hrs by sulforhodamine B assay relative to control
# Type: functional
# Settings: read-out: Activity
row,Compound,growth at 0.01 µM [%]
1,CN1CCc2nc3sc(C(N)=O)c(N)c3c(-c3cccs3)c2C1,86

# Test system: HCT-15
# Assay: Growth inhibition of human HCT-15 cells assessed as cell growth at 1 uM incubated for 48 hrs by sulforhodamine B assay relative to control
# Type: functional
# Settings: read-out: Activity
row,Compound,growth at 1 µM [%]
1,CN1CCc2nc3sc(C(N)=O)c(N)c3c(-c3cccs3)c2C1,93

# Test system: A549
# Assay: Growth inhibition of human A549/ATCC cells assessed as cell growth at 0.01 uM incubated for 48 hrs by sulforhodamine B assay relative to control
# Type: functional
# Settings: read-out: Activity
# Outline: as §3
row,Compound,growth at 0.01 µM [%]
1,CN1CCc2nc3sc(C(N)=O)c(N)c3c(-c3cccs3)c2C1,99

# Test system: RPMI-8226
# Assay: Growth inhibition of human RPMI-8226 cells incubated for 48 hrs by sulforhodamine B assay
# Type: functional
# Settings: not given
# Outline: as §1
Compound,GI50 [µM],LC50 [µM],TGI [µM]
CN1CCc2nc3sc(C(N)=O)c(N)c3c(-c3cccs3)c2C1,4.41,> 100,> 100

# Test system: TK-10
# Assay: Growth inhibition of human TK-10 cells incubated for 48 hrs by sulforhodamine B assay
# Type: functional
# Settings: not given
# Outline: as §1
Compound,GI50 [µM],TGI [µM]
CN1CCc2nc3sc(C(N)=O)c(N)c3c(-c3cccs3)c2C1,3.32,13.1

# Same assay, conditions: read-out: LC50 (the source's name)
row,Compound,CC50 [µM]
1,CN1CCc2nc3sc(C(N)=O)c(N)c3c(-c3cccs3)c2C1,> 100

# Test system: SK-MEL-5
# Assay: Growth inhibition of human SK-MEL-5 cells incubated for 48 hrs by sulforhodamine B assay
# Type: functional
# Settings: not given
# Outline: as §1
Compound,GI50 [nM],LC50 [µM],TGI [µM]
CN1CCc2nc3sc(C(N)=O)c(N)c3c(-c3cccs3)c2C1,1430,> 100,5.24

# Test system: 786-0
# Assay: Growth inhibition of human 786-0 cells assessed as cell growth at 100 uM incubated for 48 hrs by sulforhodamine B assay relative to control
# Type: functional
# Settings: read-out: Activity
row,Compound,growth at 100 µM [%]
1,CN1CCc2nc3sc(C(N)=O)c(N)c3c(-c3cccs3)c2C1,15

# Test system: NCI/ADR-RES
# Assay: Growth inhibition of human NCI/ADR-RES cells assessed as cell growth at 1 uM incubated for 48 hrs by sulforhodamine B assay relative to control
# Type: functional
# Settings: read-out: Activity
row,Compound,growth at 1 µM [%]
1,CN1CCc2nc3sc(C(N)=O)c(N)c3c(-c3cccs3)c2C1,91

# Test system: SK-MEL-2
# Assay: Growth inhibition of human SK-MEL-2 cells incubated for 48 hrs by sulforhodamine B assay
# Type: functional
# Settings: not given
# Outline: as §1
Compound,GI50 [nM],LC50 [µM],TGI [µM]
CN1CCc2nc3sc(C(N)=O)c(N)c3c(-c3cccs3)c2C1,2670,> 100,6.22

# Test system: UO-31
# Assay: Growth inhibition of human UO-31 cells assessed as cell growth at 0.01 uM incubated for 48 hrs by sulforhodamine B assay relative to control
# Type: functional
# Settings: read-out: Activity
row,Compound,growth at 0.01 µM [%]
1,CN1CCc2nc3sc(C(N)=O)c(N)c3c(-c3cccs3)c2C1,97

# Test system: NCI-H522
# Assay: Growth inhibition of human NCI-H522 cells incubated for 48 hrs by sulforhodamine B assay
# Type: functional
# Settings: not given
# Outline: as §2
Compound,GI50 [nM],LC50 [µM],TGI [µM]
CN1CCc2nc3sc(C(N)=O)c(N)c3c(-c3cccs3)c2C1,2910,> 100,17.8

# Test system: IGROV-1
# Assay: Growth inhibition of human IGROV-1 cells assessed as cell growth at 1 uM incubated for 48 hrs by sulforhodamine B assay relative to control
# Type: functional
# Settings: read-out: Activity
row,Compound,growth at 1 µM [%]
1,CN1CCc2nc3sc(C(N)=O)c(N)c3c(-c3cccs3)c2C1,129

# Test system: SK-OV-3
# Assay: Growth inhibition of human SK-OV-3 cells assessed as cell growth at 1 uM incubated for 48 hrs by sulforhodamine B assay relative to control
# Type: functional
# Settings: read-out: Activity
row,Compound,growth at 1 µM [%]
1,CN1CCc2nc3sc(C(N)=O)c(N)c3c(-c3cccs3)c2C1,89

# Test system: M14
# Assay: Growth inhibition of human M14 cells assessed as cell growth at 0.01 uM incubated for 48 hrs by sulforhodamine B assay relative to control
# Type: functional
# Settings: read-out: Activity
row,Compound,growth at 0.01 µM [%]
1,CN1CCc2nc3sc(C(N)=O)c(N)c3c(-c3cccs3)c2C1,107

# Test system: DU-145
# Assay: Growth inhibition of human DU-145 cells assessed as cell growth at 0.01 uM incubated for 48 hrs by sulforhodamine B assay relative to control
# Type: functional
# Settings: read-out: Activity
# Outline: as §3
row,Compound,growth at 0.01 µM [%]
1,CN1CCc2nc3sc(C(N)=O)c(N)c3c(-c3cccs3)c2C1,111
